Reference: ChEMBL document CHEMBL3085653, “Synthesis and evaluation of hexahydropyrimidines and diamines as novel hepatitis C virus inhibitors” (Eur J Med Chem, 2013)
pEC50: −log10 of the molar value. Where a name gives a salt, the structure may show the parent alone. The source made the active and inactive calls. The calls are words filed in the database; no cut-off is given here.

Columns and labels:
[1] = tested on: Hepatitis C virus; assay: Antiviral activity against cell culture derived HCV expressing NS5A-GFP fusion protein infected in human HuH7 cells assessed as inhibition of viral life cycle after 72 hrs by Hoechst-33342 staining-based confocal microscopy; type: functional, organism-based, Hepacivirus hominis; conditions: Huh-7, 72 h
[2] = Cytotoxicity against human HuH7 cells; type: cell-based, Huh-7
[3] = Selectivity index, ratio of CC50 for human HuH7 cells to EC50 for cell culture derived HCV expressing NS5A-GFP fusion protein; set-up: species or system Huh-7
Procedure, shortened: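 Index is CC50 divided by EC50. Both values come from the same 10-point dose response in naïve Huh-7 cells infected with NS5A-GFP HCVcc (MOI 1), read at 72 h post-infection. EC50 taken from GFP-positive infection and CC50 from Hoechst nuclei counts, by confocal imaging. Duplicates with quadruplicate measurements.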

[4] = tested on: Hepatitis C virus; assay: Antiviral activity against HCV assessed as prevention of infectious virions release into cell culture supernatant by viral supernatant transfer assay; type: functional, organism-based; conditions: Hepacivirus hominis

Row | SMILES | pEC50 [1] | CC50 [2] | Ratio CC50/EC50 [3] | Activity [4]
1 | NCCCCN [PUTRESCINE DIHYDROCHLORIDE] | < 4.30 | > 50 µM |  | 
2 | c1ccc(CNCCNCc2ccccc2)cc1 | < 4.30 | > 50 µM |  | 
3 | CN(C)c1ccc(CNCCCNCc2ccc(N(C)C)cc2)cc1 | 6.06 | 17 µM | 19 | 
4 | COc1ccc(CN2CCCN(Cc3ccc(OC)cc3)C2c2ccc(C#N)c(F)c2)cc1 | 5.72 | 29 µM | 15 | Active
5 | Fc1ccccc1CN1CCCN(Cc2ccccc2Cl)C1c1cccc(C(F)(F)F)c1 (stereo not drawn) | 4.96 | > 50 µM | >4.5 | Active
6 | c1ccc(CNCCOCCNCc2ccccc2)cc1 | 5.77 | 28 µM | 16 | 
7 | COc1ccc(CN2CCCN(Cc3ccc(OC)cc3)C2c2ccc(C(F)(F)F)cc2)cc1 | 5.80 | 34 µM | 21 | Active
8 | COc1ccc(CN2CCCN(Cc3ccc(OC)cc3)C2c2ccncc2)cc1 | 5.82 | 23 µM | 15 | Active
9 | COc1ccc(CN2CCCN(Cc3ccc(OC)cc3)C2c2ccc(F)cc2)cc1 | 5.72 | 38 µM | 20 | Active
10 | CC1N(Cc2ccccc2)CCN1Cc1ccccc1 | < 4.30 | > 50 µM |  | 
11 | c1ccc(CN2CCN(Cc3ccccc3)C2c2ccncc2)cc1 | < 4.30 | > 50 µM |  | 
12 | c1ccc(CNCCCNCc2ccccc2)cc1 | 5.34 | 27 µM | 5.9 | 
13 | CC(CNCCCNCC(C)c1ccccc1)c1ccccc1 (stereo not drawn) | 5.92 | 18 µM | 15 | 
14 | CN(C)c1ccc(C2N(Cc3ccccc3)CCN2Cc2ccccc2)cc1 | < 4.30 | > 50 µM |  | 
15 | CN(C)c1ccc(CN2CCCN(Cc3ccc(N(C)C)cc3)C2c2ccc(F)cc2)cc1 | 5.89 | 15 µM | 12 | Active
16 | c1ccc(CN2CCCN(Cc3ccccc3)C2)cc1 | < 4.30 | > 50 µM |  | Active
17 | O=C(NCCCNC(=O)c1ccccc1)c1ccccc1 | < 4.30 | > 50 µM |  | 
18 | Cc1ccc(C2N(Cc3ccccc3)CCCN2Cc2ccccc2)o1 | < 4.30 | > 50 µM |  | Active
19 | FC(F)(F)c1cccc(C2N(Cc3ccccc3)CCCN2Cc2ccccc2)c1 | 5.19 | > 50 µM | >7.7 | Active
20 | NCCCCNCCCN [SPERMIDINE TRIHYDROCHLORIDE] | < 4.30 | > 50 µM |  | 
21 | c1ccc(CNCCCCCNCc2ccccc2)cc1 | 6.21 | 29 µM | 48 | 
